According to publication PMC3889630 (European Journal of Clinical Pharmacology, 2013):
“Also recorded” adds a separate entry of the source. Read-outs that look alike come from different tables or passages of the source.

Key:
HIV = conditions: stated in discussion, no reference given; cited from earlier work
[1] = format: in vivo, human
How it was run: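 Severe renal impairment group (CLcr <30 mL/min) and matched healthy group (>90 mL/min), n=8 each, took one fasted morning 50 mg tablet. Total DTG and DTG-glucuronide measured by validated LC-MS/MS after acetonitrile extraction. Non-compartmental parameters log-transformed and compared by ANCOVA (gender fixed; age, BMI covariates) as geometric LS mean ratio impaired/healthy with 90 % CI.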

[2] = Safety and tolerability after single 50 mg DTG dose; format: in vivo, human; conditions: both groups
How it was run: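 Open-label single-dose study in HIV-seronegative adults aged 18–70 y: 8 with severe renal impairment (24-h urine CLcr <30 mL/min) and 8 healthy (CLcr >90 mL/min), matched for gender, age (±5 y) and BMI (±25 %). Each took one 50 mg tablet in the morning, fasted, and stayed housed until the last PK sample. Clinical and laboratory safety checks throughout, plus follow-up 7–10 days post-dose.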

[3] = co-administration with darunavir/ritonavir, Phase 1 study; cited from earlier work
[4] = treatment-naïve subjects, SPRING-1; cited from earlier work
[5] = cited from earlier work
[6] = cited from earlier work; remark: listed apart in the source
[7] = format: in vitro ADME, human

t1/2 ratio of DTG-Gluc to DTG ([1]; both groups of subjects)	glucuronide exposure relative to parent DTG based on molar ratios ([1]; renally-impaired population) [%]	SMILES	antiviral activity (HIV)	deaths or serious adverse events [2]	intensity of adverse events [2]	tolerability [2]	reduction of DTG trough concentration by DRV/r [3] [%]	reduction in DTG exposure between the 50 mg and 10 mg once-daily doses [4] [%]	mean elimination half-life shorter in renal impairment compared to controls ([1]; 50 mg single oral dose) [%]	correlation between creatinine clearance and DTG PK parameters ([1]; Pearson, p > 0.1)	Cmax ([1]; human, plasma, oral, 50 mg, Cmax, range of values, DTG, healthy subjects) [ng/mL]	bound to plasma proteins [5]	share of DTG among drug-related components circulating in plasma [6] [%]	renal elimination of unchanged drug ([6]; human)	GLS mean unbound plasma DTG concentration lower in renal impaired subjects ([7]; 3-hour time point) [%]	GLS mean unbound plasma DTG concentration lower in renal impaired subjects ([7]; 24-hour time point) [%]	effect of renal impairment on DTG fraction unbound in plasma ([7]; severe renal impairment vs healthy)
~1	< 10	C[C@@H]1CCO[C@H]2Cn3cc(C(=O)NCc4ccc(F)cc4F)c(=O)c(O[C@@H]4O[C@H](C(=O)O)[C@@H](O)[C@H](O)[C@H]4O)c3C(=O)N12 [DTG-Gluc, DTG-glucuronide]	no antiviral activity	–	–	–	–	–	–	–	–	–	–	–	–	–	–
–	–	C[C@@H]1CCO[C@H]2Cn3cc(C(=O)NCc4ccc(F)cc4F)c(=O)c(O)c3C(=O)N12 [DTG, Dolutegravir]	–	No deaths or serious adverse events	mild (Grade 1)	well tolerated	38	75	18	No significant correlation	820 to 3200	greater than 99%	> 97	< 1 % of the dose	14	49	did not affect; also recorded: similar
